The M2OR odorant receptor database
Residue numbers refer to the chain shown, from its start.

Key:
Details in all cases: stereoisomer not certain
OR1L3 (Homo sapiens) = molecular target: T1, OR1L3 (Homo sapiens) (UniProt Q8NH93)
T1 sequence (whole entry): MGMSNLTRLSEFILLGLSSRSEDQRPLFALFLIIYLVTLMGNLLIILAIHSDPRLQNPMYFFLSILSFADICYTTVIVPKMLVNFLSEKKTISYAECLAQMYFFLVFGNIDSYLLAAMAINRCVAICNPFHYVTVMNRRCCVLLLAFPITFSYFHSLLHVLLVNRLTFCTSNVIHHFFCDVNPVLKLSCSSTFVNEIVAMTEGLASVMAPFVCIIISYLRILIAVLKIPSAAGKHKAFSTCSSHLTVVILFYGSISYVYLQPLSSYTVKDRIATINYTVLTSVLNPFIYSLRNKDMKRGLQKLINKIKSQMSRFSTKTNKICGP
Summary of the method: (§1)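 Whether a receptor–molecule pair is responsive (active) rests on the original authors' judgment that its measured signal was statistically different from baseline. Pairs without that judgment are non-responsive (inactive). Sources used varied assay methods, commonly transient luciferase assays in mammalian cell lines.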

OR1L4 (Homo sapiens) = molecular target: T2, OR1L4 (Homo sapiens) (UniProt Q8NGR5)
T2 sequence (whole entry): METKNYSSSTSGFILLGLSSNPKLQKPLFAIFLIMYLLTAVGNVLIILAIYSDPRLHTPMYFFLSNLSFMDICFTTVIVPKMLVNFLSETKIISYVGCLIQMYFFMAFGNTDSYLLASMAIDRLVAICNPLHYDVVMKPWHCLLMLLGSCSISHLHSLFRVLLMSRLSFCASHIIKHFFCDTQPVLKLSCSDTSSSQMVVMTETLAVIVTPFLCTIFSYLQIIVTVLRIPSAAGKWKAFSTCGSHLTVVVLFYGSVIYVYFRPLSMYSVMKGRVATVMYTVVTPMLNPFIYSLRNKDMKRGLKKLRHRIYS
Summary of the method: as §1

OR1L4 = test system: T3, OR1L4
T3 sequence (whole entry): T2 sequence (whole entry) with G234R
Summary of the method: as §1

OR1L6 (Homo sapiens) = molecular target: T4, OR1L6 (Homo sapiens) (UniProt Q8NGR2)
T4 sequence (whole entry): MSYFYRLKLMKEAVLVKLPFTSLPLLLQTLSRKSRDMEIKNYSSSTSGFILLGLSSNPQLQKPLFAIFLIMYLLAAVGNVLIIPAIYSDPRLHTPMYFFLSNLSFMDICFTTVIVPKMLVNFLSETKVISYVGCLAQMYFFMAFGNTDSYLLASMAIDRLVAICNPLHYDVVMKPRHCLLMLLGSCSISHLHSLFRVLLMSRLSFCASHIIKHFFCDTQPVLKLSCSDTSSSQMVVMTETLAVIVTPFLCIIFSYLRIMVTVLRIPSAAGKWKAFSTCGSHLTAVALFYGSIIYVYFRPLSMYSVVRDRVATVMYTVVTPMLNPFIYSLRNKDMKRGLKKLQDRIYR
Summary of the method: as §1

OR1L8 (Homo sapiens) = molecular target: T5, OR1L8 (Homo sapiens) (UniProt Q8NGR8)
T5 sequence (whole entry): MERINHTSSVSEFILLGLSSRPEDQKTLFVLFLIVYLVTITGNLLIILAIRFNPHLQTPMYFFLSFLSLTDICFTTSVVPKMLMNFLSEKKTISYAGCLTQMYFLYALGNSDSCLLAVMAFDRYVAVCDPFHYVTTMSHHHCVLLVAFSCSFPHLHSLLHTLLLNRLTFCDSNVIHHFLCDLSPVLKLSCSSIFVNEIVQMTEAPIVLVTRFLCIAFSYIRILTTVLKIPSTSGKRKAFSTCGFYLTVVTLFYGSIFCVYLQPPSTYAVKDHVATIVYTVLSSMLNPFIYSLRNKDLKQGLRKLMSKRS
Summary of the method: as §1

OR1L8 T27P R211P = test system: T6, OR1L8 T27P R211P
T6 sequence (whole entry): T5 sequence (whole entry) with T27P, R211P
Summary of the method: as §1

OR1M1 (Homo sapiens) = molecular target: T7, OR1M1 (Homo sapiens) (UniProt Q8NGA1)
T7 sequence (whole entry): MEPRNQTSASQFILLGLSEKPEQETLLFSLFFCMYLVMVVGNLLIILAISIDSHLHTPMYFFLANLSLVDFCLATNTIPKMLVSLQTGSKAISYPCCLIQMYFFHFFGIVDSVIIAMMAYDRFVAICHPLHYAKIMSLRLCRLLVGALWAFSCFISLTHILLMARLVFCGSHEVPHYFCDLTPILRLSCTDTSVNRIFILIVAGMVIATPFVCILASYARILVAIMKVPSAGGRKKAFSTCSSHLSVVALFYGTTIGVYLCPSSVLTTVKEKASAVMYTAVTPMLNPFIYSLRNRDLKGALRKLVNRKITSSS
Summary of the method: as §1

OR1N1 (Homo sapiens) = molecular target: T8, OR1N1 (Homo sapiens) (UniProt Q8NGS0)
T8 sequence (whole entry): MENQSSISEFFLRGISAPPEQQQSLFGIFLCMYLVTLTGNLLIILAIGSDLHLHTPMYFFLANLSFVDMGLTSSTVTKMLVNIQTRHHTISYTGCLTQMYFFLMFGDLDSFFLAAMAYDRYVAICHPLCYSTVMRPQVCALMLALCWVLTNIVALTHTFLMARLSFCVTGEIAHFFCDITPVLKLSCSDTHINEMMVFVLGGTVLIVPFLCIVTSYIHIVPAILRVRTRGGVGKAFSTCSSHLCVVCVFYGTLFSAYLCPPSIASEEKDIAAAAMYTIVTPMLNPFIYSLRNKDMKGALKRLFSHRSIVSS
Summary of the method: as §1

OR1N2 W37R = test system: T9, OR1N2 W37R
T9 sequence (whole entry): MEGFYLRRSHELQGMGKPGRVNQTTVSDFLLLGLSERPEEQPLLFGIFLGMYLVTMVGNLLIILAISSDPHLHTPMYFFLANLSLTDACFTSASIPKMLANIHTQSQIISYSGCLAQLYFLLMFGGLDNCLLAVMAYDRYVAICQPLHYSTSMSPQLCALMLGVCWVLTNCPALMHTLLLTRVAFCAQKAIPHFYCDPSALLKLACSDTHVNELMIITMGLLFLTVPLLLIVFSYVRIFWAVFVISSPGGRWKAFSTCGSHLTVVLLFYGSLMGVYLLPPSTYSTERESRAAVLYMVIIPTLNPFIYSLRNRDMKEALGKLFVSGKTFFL
Summary of the method: as §1

OR1N2 = test system: T10, OR1N2
T10 sequence (whole entry): T9 sequence (whole entry) with R37W
Summary of the method: as §1

OR1Q1 (Homo sapiens) = molecular target: T11, OR1Q1 (Homo sapiens) (UniProt Q15612)
T11 sequence (whole entry): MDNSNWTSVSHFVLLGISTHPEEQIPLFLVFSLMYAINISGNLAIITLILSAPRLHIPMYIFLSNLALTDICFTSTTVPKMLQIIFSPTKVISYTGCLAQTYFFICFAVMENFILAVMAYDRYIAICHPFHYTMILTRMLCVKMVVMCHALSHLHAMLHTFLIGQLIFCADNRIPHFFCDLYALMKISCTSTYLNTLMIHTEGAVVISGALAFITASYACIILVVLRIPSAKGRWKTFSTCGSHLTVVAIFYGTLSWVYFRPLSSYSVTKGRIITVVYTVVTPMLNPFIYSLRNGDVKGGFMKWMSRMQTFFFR
Summary of the method: as §1

OR1Q1 = test system: T12, OR1Q1
T12 sequence (whole entry): T11 sequence (whole entry) with Q24R, I163M
Summary of the method: as §1

OR1S1 (Homo sapiens) = molecular target: T13, OR1S1 (Homo sapiens) (UniProt Q8NH92)
T13 sequence (whole entry): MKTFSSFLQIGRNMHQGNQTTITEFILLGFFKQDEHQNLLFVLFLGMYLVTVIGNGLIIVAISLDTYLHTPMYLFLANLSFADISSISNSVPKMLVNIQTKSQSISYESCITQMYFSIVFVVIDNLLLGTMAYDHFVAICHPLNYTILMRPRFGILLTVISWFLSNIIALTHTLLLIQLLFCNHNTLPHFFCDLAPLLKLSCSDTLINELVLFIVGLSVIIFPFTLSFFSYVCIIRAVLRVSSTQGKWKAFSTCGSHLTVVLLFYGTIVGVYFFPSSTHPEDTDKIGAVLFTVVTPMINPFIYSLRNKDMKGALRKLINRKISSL
Summary of the method: as §1

OR1S2 (Homo sapiens) = molecular target: T14, OR1S2 (Homo sapiens) (UniProt Q8NGQ3)
T14 sequence (whole entry): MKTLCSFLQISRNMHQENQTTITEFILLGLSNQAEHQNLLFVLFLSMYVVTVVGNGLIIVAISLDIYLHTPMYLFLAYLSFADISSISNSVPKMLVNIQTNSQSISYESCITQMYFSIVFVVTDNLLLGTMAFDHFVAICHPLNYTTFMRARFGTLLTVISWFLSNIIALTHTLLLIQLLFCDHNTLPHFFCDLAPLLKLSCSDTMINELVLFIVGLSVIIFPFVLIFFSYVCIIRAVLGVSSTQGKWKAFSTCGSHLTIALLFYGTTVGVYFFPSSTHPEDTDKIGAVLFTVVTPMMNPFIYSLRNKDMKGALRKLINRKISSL
Summary of the method: as §1

OR1S2 E17G = test system: T15, OR1S2 E17G
T15 sequence (whole entry): T14 sequence (whole entry) with E17G
Summary of the method: as §1

OR1S2 V225T G240R = test system: T16, OR1S2 V225T G240R
T16 sequence (whole entry): T14 sequence (whole entry) with V225T, G240R
Summary of the method: as §1

OR2A1 (Homo sapiens) = molecular target: T17, OR2A1 (Homo sapiens) (UniProt Q8NGT9)
T17 sequence (whole entry): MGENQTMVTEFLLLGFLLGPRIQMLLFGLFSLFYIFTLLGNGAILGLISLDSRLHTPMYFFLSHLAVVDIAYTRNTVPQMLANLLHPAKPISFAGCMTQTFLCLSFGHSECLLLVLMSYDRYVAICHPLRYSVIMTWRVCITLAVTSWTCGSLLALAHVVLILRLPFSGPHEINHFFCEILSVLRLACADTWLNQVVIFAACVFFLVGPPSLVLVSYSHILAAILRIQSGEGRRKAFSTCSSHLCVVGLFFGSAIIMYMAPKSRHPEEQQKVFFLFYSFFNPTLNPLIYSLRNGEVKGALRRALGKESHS
Summary of the method: as §1

OR2A1 S168C = test system: T18, OR2A1 S168C
T18 sequence (whole entry): T17 sequence (whole entry) with S168C
Summary of the method: as §1

OR1L6 = test system: T19, OR1L6
T19 sequence (whole entry): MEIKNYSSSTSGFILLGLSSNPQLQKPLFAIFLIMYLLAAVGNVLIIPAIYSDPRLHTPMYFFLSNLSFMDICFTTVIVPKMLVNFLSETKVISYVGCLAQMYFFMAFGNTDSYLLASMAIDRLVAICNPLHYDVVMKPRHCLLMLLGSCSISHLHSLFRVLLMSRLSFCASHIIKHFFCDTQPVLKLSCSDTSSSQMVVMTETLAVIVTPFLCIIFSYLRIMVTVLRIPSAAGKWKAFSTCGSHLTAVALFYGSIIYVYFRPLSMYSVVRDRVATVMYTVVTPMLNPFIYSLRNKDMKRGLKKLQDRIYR
Summary of the method: as §1

Measured: odorant receptor agonist call;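 note: active if original authors judged signal statistically different from baseline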

CCCCCCC=CCCC=O
inactive: OR1L3 (Homo sapiens) | OR1L4 (Homo sapiens) | OR1L4 | OR1L6 (Homo sapiens) | OR1L8 (Homo sapiens) | OR1L8 T27P R211P | OR1M1 (Homo sapiens) | OR1N1 (Homo sapiens) | OR1N2 W37R | OR1N2 | OR1Q1 (Homo sapiens) | OR1Q1 | OR1S1 (Homo sapiens) | OR1S2 (Homo sapiens) | OR1S2 E17G | OR1S2 V225T G240R | OR2A1 (Homo sapiens) | OR2A1 S168C

CC(C)CCCC(C)(C)O
inactive: OR1L3 (Homo sapiens)

COC1CC2CC1C1CC(C=O)CC21 (centres undefined)
inactive: OR1L3 (Homo sapiens)

CC(CC=O)c1ccc(C(C)(C)C)cc1 (centres undefined)
inactive: OR1L3 (Homo sapiens)

CC1=C(O)C(=O)OC1C (centres undefined)
inactive: OR1L3 (Homo sapiens) | OR1L4 (Homo sapiens) | OR1L4 | OR1L6 | OR1L8 (Homo sapiens) | OR1L8 T27P R211P | OR1M1 (Homo sapiens) | OR1N1 (Homo sapiens) | OR1N2 W37R | OR1N2 | OR1Q1 (Homo sapiens) | OR1Q1 | OR1S1 (Homo sapiens) | OR1S2 (Homo sapiens) | OR1S2 E17G | OR1S2 V225T G240R | OR2A1 (Homo sapiens) | OR2A1 S168C
